Common to all, as to type: functional, cell-based
The nature of assay [1]: Cytotoxicity against human HGC27 cells assessed as growth inhibition after 72 hrs by MTT assay. The settings on record: HGC-27, 72 h. The method in brief: (§1)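 MTT cytotoxicity assay on three human cancer cell lines: HCT-116 (colon carcinoma), HGC-27 (gastric carcinoma) and JEKO-1 (mantle cell lymphoma).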
(Tetrazolium dyes change colour on reduction, which living cells bring about.)

A short description of assay [2]: Cytotoxicity against human JeKo1 cells assessed as growth inhibition after 72 hrs by MTT assay. The settings on record: JeKo-1, 72 h. The method in brief:
as §1

A short description of assay [3]: Cytotoxicity against human HCT116 cells assessed as growth inhibition after 72 hrs by MTT assay. The settings on record: HCT-116, 72 h. The gist of the method:
as §1

pIC50: −log10 of the molar value.

What is called pIC50 is the IC50 on a negative log10 scale, so that one unit is a factor of ten. For the compound `CCOC(=O)[C@]1(C)CCC[C@@]2(C)[C@@H]3CC[C@@]4(C)C[C@]3(CC[C@@H]21)[C@H](CO)[C@H]4NC(=S)Nc1ccccc1C`, the pIC50 in assay [1] was 5.30; in assay [2], 4.61; in assay [3], 5.32.

`CCOC(=O)[C@]1(C)CCC[C@@]2(C)[C@@H]3CC[C@@]4(C)C[C@]3(CC[C@@H]21)C[C@H]4N`: the pIC50 in assay [1] is 5.59; in assay [2], 5.66; in assay [3] it was 5.29.

Regarding `CCOC(=O)[C@]1(C)CCC[C@@]2(C)[C@@H]3CC[C@@]4(C)C[C@]3(CC[C@@H]21)[C@H](CO)[C@H]4NC(=S)Nc1ccc(Cl)cc1`, the values for the pIC50 in assay [1], in assay [2] and in assay [3] were 5.48, 5.24 and 5.36, respectively.

On to `C=C[C@]12CC[C@H]3[C@@](C)(CCC[C@@]3(C)C(=O)OCC)[C@@H]1CC[C@](C)(CN)C2`, for which the values for the pIC50 in assay [1], in assay [2] and in assay [3] were 5.52, 5.67 and 5.61, respectively.

For the compound `CCOC(=O)[C@]1(C)CCC[C@@]2(C)[C@@H]3CC[C@@]4(C)C[C@]3(CC[C@@H]21)[C@H](CO)[C@H]4NC(=S)Nc1ccccc1Br`, the pIC50 in assay [1] is 4.81; in assay [2], 4.85; in assay [3] it was 4.68.

With `CCOC(=O)[C@]1(C)CCC[C@@]2(C)[C@@H]3CC[C@@]4(C)C[C@]3(CC[C@@H]21)C[C@H]4NC(=S)N[C@@H](C)c1ccccc1`, the pIC50 in assay [1] is 4.74; in assay [2], 4.82; in assay [3] it was 5.18.

Turning to `CCOC(=O)[C@]1(C)CCC[C@@]2(C)[C@@H]3CC[C@@]4(C)C[C@]3(CC[C@@H]21)[C@H](CO)[C@H]4NC(=S)Nc1ccccc1Cl`, the figures for the pIC50 in assay [1], in assay [2] and in assay [3] were 5.05, 4.39 and 5.14, respectively.

As to `CCOC(=O)[C@]1(C)CCC[C@@]2(C)[C@@H]3CC[C@@]4(C)C[C@]3(CC[C@@H]21)[C@H](CO)[C@H]4NC(=S)Nc1ccccc1OC`, the pIC50 was 5.04 in assay [1], 4.55 in assay [2] and 5.27 in assay [3].

Take `CCOC(=O)[C@]1(C)CCC[C@@]2(C)[C@@H]3CC[C@@]4(C)C[C@]3(CC[C@@H]21)[C@H](CO)[C@H]4N`: the pIC50 is 5.23 in assay [1], 5.45 in assay [2] and 5.31 in assay [3].

As for `CCOC(=O)[C@]1(C)CCC[C@@]2(C)[C@@H]3CC[C@@]4(C)C[C@]3(CC[C@@H]21)[C@H](CO)[C@H]4NC(=S)Nc1cccc(OC)c1`, the pIC50 in assay [1] is 5.14; in assay [2], 4.50; in assay [3], 5.42.

Turning to `CCOC(=O)[C@]1(C)CCC[C@@]2(C)[C@@H]3CC[C@@]4(C)C[C@]3(CC[C@@H]21)[C@H](CO)[C@H]4NC(=S)Nc1ccc(C)cc1`, the pIC50 in assay [1] was 5.26; in assay [2], 4.52; in assay [3], 5.25.

With `CCOC(=O)[C@]1(C)CCC[C@@]2(C)[C@@H]3CC[C@@]4(C)C[C@]3(CC[C@@H]21)[C@H](CO)[C@H]4NC(=S)Nc1cccc(F)c1`, the pIC50 in assay [1] is 5.30; in assay [2] it was 4.54; in assay [3], 5.31.

Turning to `CCOC(=O)[C@]1(C)CCC[C@@]2(C)[C@@H]3CC[C@@]4(C)C[C@]3(CC[C@@H]21)[C@H](CO)[C@H]4NC(=S)Nc1ccccc1[N+](=O)[O-]`, the figures for the pIC50 in assay [1], in assay [2] and in assay [3] were 4.64, 4.57 and 4.93, respectively.

With `CCOC(=O)[C@]1(C)CCC[C@@]2(C)[C@@H]3CC[C@@]4(C)C[C@]3(CC[C@@H]21)[C@H](CO)[C@H]4NC(=S)Nc1ccc(OC)cc1`, the values for the pIC50 in assay [1], in assay [2] and in assay [3] were 5.11, 4.39 and 5.34, respectively.

`CCOC(=O)[C@]1(C)CCC[C@@]2(C)[C@@H]3CC[C@@]4(C)C[C@]3(CC[C@@H]21)[C@H](CO)[C@H]4N=C=S`: the pIC50 in assay [1] is 5.11; in assay [2] it was 4.52; in assay [3], 5.35.

In the case of `CCOC(=O)[C@]1(C)CCC[C@@]2(C)[C@@H]3CC[C@@]4(C)C[C@]3(CC[C@@H]21)[C@H](CO)[C@H]4NC(=S)Nc1ccccc1`, the pIC50 in assay [1] was 5.29; in assay [2], 4.56; in assay [3] it was 5.24.

With `CCOC(=O)[C@]1(C)CCC[C@@]2(C)[C@@H]3CC[C@@]4(C)C[C@]3(CC[C@@H]21)C[C@H]4NC(=S)NNC(=O)c1ccccc1`, the pIC50 is 4.58 in assay [1], 4.25 in assay [2] and 4.82 in assay [3].

As for `CCOC(=O)[C@]1(C)CCC[C@@]2(C)[C@@H]3CC[C@@]4(C)C[C@]3(CC[C@@H]21)[C@H](CO)[C@H]4NC(=S)Nc1ccc(F)cc1`, the pIC50 in assay [1] is 5.31; in assay [2], 4.63; in assay [3], 5.32.

Regarding `CCOC(=O)[C@]1(C)CCC[C@@]2(C)[C@@H]3CC[C@@]4(C)C[C@]3(CC[C@@H]21)[C@H](CO)[C@H]4NC(=S)Nc1c(C)cccc1C`, the pIC50 in assay [1] is 5.05; in assay [2], 4.68; in assay [3], 5.34.

As for `CCOC(=O)[C@]1(C)CCC[C@@]2(C)[C@@H]3CC[C@@]4(C)C[C@]3(CC[C@@H]21)[C@H](CO)[C@H]4NC(=S)Nc1cccc(Br)c1`, the figures for the pIC50 in assay [1], in assay [2] and in assay [3] were 5.04, 4.56 and 5.38, respectively.

Take `CCOC(=O)[C@]1(C)CCC[C@@]2(C)[C@@H]3CC[C@@]4(C)C[C@]3(CC[C@@H]21)C[C@H]4NC(=S)NC1CCCCC1`: the pIC50 in assay [1] is 4.04; in assay [2], 4.02; in assay [3], 4.08.

With `C[C@@]12CC[C@@H]3[C@@](CC[C@H]4[C@@]3(C)CCC[C@@]4(C)C(=O)O)(CC1=O)C2` [ISOSTEVIOL], the pIC50 in assay [1], in assay [2] and in assay [3] was less than 4.00 each time.

On to `CCOC(=O)[C@]1(C)CCC[C@@]2(C)[C@@H]3CC[C@@]4(C)C[C@]3(CC[C@@H]21)[C@H](CO)[C@H]4NC(=S)Nc1cccc([N+](=O)[O-])c1`, for which the pIC50 is 5.62 in assay [1], 5.28 in assay [2] and 5.73 in assay [3].

Take `C=C[C@]12CC[C@H]3[C@@](C)(CCC[C@@]3(C)C(=O)OCC)[C@@H]1CC[C@](C)(CNC(=S)Nc1ccccc1)C2`: the pIC50 in assay [1] is 5.17; in assay [2], 5.56; in assay [3] it was 5.46.

Regarding `CCOC(=O)[C@]1(C)CCC[C@@]2(C)[C@@H]3CC[C@@]4(C)C[C@]3(CC[C@@H]21)[C@H](CO)[C@H]4NC(=S)Nc1cccc(C)c1`, the pIC50 in assay [1] was 5.36; in assay [2], 4.68; in assay [3], 5.33.

Turning to `CCOC(=O)[C@]1(C)CCC[C@@]2(C)[C@@H]3CC[C@@]4(C)C[C@]3(CC[C@@H]21)[C@H](CO)[C@H]4NC(=S)Nc1ccc([N+](=O)[O-])cc1`, the pIC50 in assay [1] was 5.63; in assay [2] it was 5.45; in assay [3], 5.84.

Turning to `CCOC(=O)[C@]1(C)CCC[C@@]2(C)[C@@H]3CC[C@@]4(C)C[C@]3(CC[C@@H]21)C[C@H]4NC(=S)Nc1ccccc1`, the pIC50 is 4.86 in assay [1], 4.67 in assay [2] and 5.06 in assay [3].

`CCOC(=O)[C@]1(C)CCC[C@@]2(C)[C@@H]3CC[C@@]4(C)C[C@]3(CC[C@@H]21)[C@H](CO)[C@H]4NC(=S)Nc1ccc(Cl)cc1Cl`: the pIC50 in assay [1] was 5.32; in assay [2], 4.56; in assay [3] it was 5.40.

Consider `CCOC(=O)[C@]1(C)CCC[C@@]2(C)[C@@H]3CC[C@@]4(C)C[C@]3(CC[C@@H]21)[C@H](CO)[C@H]4NC(=S)Nc1ccc(Br)cc1`, for which the figures for the pIC50 in assay [1], in assay [2] and in assay [3] were 5.53, 5.17 and 5.65, respectively.

Regarding `CCOC(=O)[C@]1(C)CCC[C@@]2(C)[C@@H]3CC[C@@]4(C)C[C@]3(CC[C@@H]21)[C@H](CO)[C@H]4NC(=S)Nc1ccccc1F`, the results for the pIC50 in assay [1], in assay [2] and in assay [3] were 5.13, 4.45 and 5.31, respectively.

In the case of `CCOC(=O)[C@]1(C)CCC[C@@]2(C)[C@@H]3CC[C@@]4(C)C[C@]3(CC[C@@H]21)[C@H](CO)[C@@H]4N`, the pIC50 was 5.14 in assay [1], 5.61 in assay [2] and 5.31 in assay [3].

On to `CCOC(=O)[C@]1(C)CCC[C@@]2(C)[C@@H]3CC[C@@]4(C)C[C@]3(CC[C@@H]21)[C@H](CO)[C@H]4NC(C)=O`, for which the pIC50 was 4.74 in assay [1], 4.21 in assay [2] and 4.82 in assay [3].

`C=C[C@]12CC[C@H]3[C@@](C)(CCC[C@@]3(C)C(=O)OCC)[C@@H]1CC[C@](C)(CN=C=S)C2`: the pIC50 in assay [1] is 4.94; in assay [2], 5.27; in assay [3], 5.38.

On to `CCOC(=O)[C@]1(C)CCC[C@@]2(C)[C@@H]3CC[C@@]4(C)C[C@]3(CC[C@@H]21)C[C@H]4N=C=S`, for which the pIC50 is 4.94 in assay [1], 4.42 in assay [2] and 5.16 in assay [3].

Take `CCOC(=O)[C@]1(C)CCC[C@@]2(C)[C@@H]3CC[C@@]4(C)C[C@]3(CC[C@@H]21)[C@H](COC(C)=O)[C@H]4NC(C)=O`: the pIC50 in assay [1] was 4.69; in assay [2] it was 4.22; in assay [3] it was 4.70.

For `CCOC(=O)[C@]1(C)CCC[C@@]2(C)[C@@H]3CC[C@@]4(C)C[C@]3(CC[C@@H]21)[C@H](CO)[C@H]4NC(=S)Nc1cccc(Cl)c1`, the pIC50 in assay [1] was 5.26; in assay [2] it was 4.69; in assay [3], 5.56.

Source of the values: ChEMBL document CHEMBL3784963, “Synthesis, cytotoxic activity evaluation and HQSAR study of novel isosteviol derivatives as potential anticancer agents” (Eur J Med Chem, 2016).
